Assay results gathered from unrelated publications.
Target: Tyrosine-protein kinase Blk (BLK, Homo sapiens, UniProt P51451)

| SMILES | effect on | mode | method | concentration | quantity | value |
| --- | --- | --- | --- | --- | --- | --- |
| CC(C)S(=O)(=O)c1ccc2nccc(Nc3ccc4sc(C5CCCC5)nc4c3)c2c1 | enzyme activity | inhibitor | – | 1 µM | activity vs control | 80% |
| C1=C/COCc2cc(ccc2OCCN2CCCC2)Nc2nccc(n2)-c2cccc(c2)COC/1 | binding | – | – | 0.1 µM | remaining binding | 97% |
| COc1ccc2oc(-c3ccc4nc(N)oc4c3)c/c(=N\c3ccccc3NC(=O)CCN)c2c1 | binding | – | – | 1 µM | remaining binding | 92% |
| CC#CC(=O)N1CCC[C@H]1c1nc(-c2ccc(C(=O)Nc3ccccn3)cc2)c2c(N)nccn12 | enzyme activity | inhibitor | – | 1 µM | inhibition | 47% |
| C[C@H]1CC[C@H](n2c3cnccc3c3cnc(Nc4ccc5c(n4)CCN(C(=O)CO)C5)nc32)CC1 | cell-free assay | – | competition with immobilised ligand | 1 µM | remaining binding | 53% |
| CCCCC(=O)Nc1ccc(-c2ccc3ncn(CCC)c(=O)c3c2)cn1 | binding | – | competition with immobilised ligand | 0.5 µM | remaining binding | 83% |
| CO[C@@H]1[C@H](N(C)C(=O)c2ccccc2)C[C@H]2O[C@]1(C)n1c3ccccc3c3c4c(c5c6ccccc6n2c5c31)C(=O)NC4 | enzyme activity | inhibitor | – | 1 µM | inhibition | 79% |
| Cc1ccc(NC(=O)c2ccnc(C(F)(F)F)c2)cc1-c1cc(OCCO)nc(N2CCOCC2)c1 | binding | – | competition with immobilised ligand | 1 µM | remaining binding | 100% |
